Test results: ChEMBL document CHEMBL4823264, “Efficient Dimerization Disruption of Leishmania infantum Trypanothione Reductase by Triazole-phenyl-thiazoles” (J Med Chem, 2021)
Calls of active or inactive are those of the source. The calls are words filed in the database; no cut-off is given here.

How the values were obtained:
[1] = Selectivity index, ratio of EC50 for human HepG2 cells to EC50 for promastigote stage of Leishmania infantum MCAN/ES/89/IPZ229/1/89 infected in human HepG2 cells; type: toxicity, cell-based; details: read-out: Ratio EC50
[2] = Selectivity index, ratio of EC50 for human HepG2 cells to EC50 for axenic amastigote stage of Leishmania infantum MCAN/ES/89/IPZ229/1/89 infected in human HepG2 cells; type: toxicity, cell-based; details: read-out: Ratio EC50
[3] = molecular target: Trypanothione reductase (Leishmania infantum) (UniProt A4HSF7); assay: Inhibition of recombinant His-FLAG-tagged Leishmania infantum TryR dimerization expressed in Escherichia coli […] assessed as reduction in TryR dimer at 20 uM using TS2 as substrate after 16 hrs by ELISA relative to control
Chain of Trypanothione reductase (Leishmania infantum) (A4HSF7 as listed by the source): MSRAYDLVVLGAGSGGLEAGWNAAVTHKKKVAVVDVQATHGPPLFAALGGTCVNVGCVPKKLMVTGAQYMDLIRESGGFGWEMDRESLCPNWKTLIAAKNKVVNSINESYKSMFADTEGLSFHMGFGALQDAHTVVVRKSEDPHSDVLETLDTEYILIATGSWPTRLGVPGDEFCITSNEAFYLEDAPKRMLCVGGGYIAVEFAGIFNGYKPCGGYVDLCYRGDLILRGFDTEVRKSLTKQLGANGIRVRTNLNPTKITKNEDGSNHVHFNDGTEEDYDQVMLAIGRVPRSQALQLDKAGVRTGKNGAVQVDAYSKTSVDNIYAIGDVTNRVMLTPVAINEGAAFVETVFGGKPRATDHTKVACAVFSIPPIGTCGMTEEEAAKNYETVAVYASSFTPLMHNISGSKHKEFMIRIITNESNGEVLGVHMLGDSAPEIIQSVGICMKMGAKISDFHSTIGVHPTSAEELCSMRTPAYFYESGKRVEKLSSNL
Summary of the method: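 HIS-FLAG-tagged LiTryR at 400 nM incubated 16 h at 37 °C in 300 mM NaCl, 50 mM Tris pH 8.0 with 3.12–75 μM compound, then centrifuged. Supernatant captured on anti-FLAG plates and detected with anti-HIS-HRP and OPD at 490 nm.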

THP-1 = assay: Cytotoxicity against human THP-1 cells at 75 uM by LDH assay; type: cell-based; details: thp-1, 75 µM
Summary of the method: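 PMA-differentiated (100 ng/mL, 24 h) THP-1 macrophages infected with GFP-expressing amastigotes were exposed to compound, and viability was measured by LDH activity. The maximum concentration assayed was 75 μM. Three independent experiments.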

[4] = molecular target: T1, Glutathione reductase, mitochondrial (Homo sapiens) (UniProt P00390); assay: Inhibition of recombinant human GR oxidoreductase activity by DTNB-reagent based spectrophotometric method
T1 sequence (whole entry): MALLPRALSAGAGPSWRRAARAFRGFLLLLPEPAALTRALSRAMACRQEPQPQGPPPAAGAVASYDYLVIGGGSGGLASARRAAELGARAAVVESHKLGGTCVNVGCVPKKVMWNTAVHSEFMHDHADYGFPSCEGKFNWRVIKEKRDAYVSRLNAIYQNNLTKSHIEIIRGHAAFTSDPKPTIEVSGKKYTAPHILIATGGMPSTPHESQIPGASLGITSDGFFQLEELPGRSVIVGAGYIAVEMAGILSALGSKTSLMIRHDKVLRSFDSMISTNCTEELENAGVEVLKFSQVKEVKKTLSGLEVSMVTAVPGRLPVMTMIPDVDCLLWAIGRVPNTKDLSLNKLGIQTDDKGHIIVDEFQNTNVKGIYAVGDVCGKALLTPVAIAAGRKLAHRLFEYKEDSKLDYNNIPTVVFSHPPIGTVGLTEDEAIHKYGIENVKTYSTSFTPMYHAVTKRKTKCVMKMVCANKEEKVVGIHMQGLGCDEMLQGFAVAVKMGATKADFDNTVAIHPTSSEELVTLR
Summary of the method: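 Recombinant hGR (7 nM) assayed at 37 °C in 40 mM HEPES pH 7.5 with 1 mM EDTA, 60 μM NADP+, 150 μM DTNB, 50 μM GSSG, 300 μM NADPH and 1.75% DMSO. TNB formation followed at 412 nm; at least three independent experiments, nonlinear regression.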

[5] = Drug uptake in Leishmania infantum promastigotes at 25 uM after 1 hr by fluorescence microscopy analysis; type: ADME; details: in vivo
Summary of the method: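 Log-phase promastigotes exposed to 25 μM compound for 1 h at 26 °C, fixed in […], mounted on polylysine slides and imaged by fluorescence microscopy for blue compound fluorescence.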

SMILES | inhibition [4] | selectivity ratio [2] | other results
COc1cc(-n2cc(CCCCN)nn2)ccc1-c1nc(CCc2ccccc2)cs1 | – | – | selectivity ratio [1]: 1.8
NCCCCc1cn(-c2ccc(-c3nc(-c4ccc(Oc5ccccc5)cc4)c(-c4ccccc4)s3)c(OCCN3CCNC3=O)c2)nn1 | – | ≥ 3.3 | –
NCCCCc1cn(-c2ccc(-c3nc(CCc4ccc(Oc5ccccc5)cc4)c(-c4ccccc4)s3)c(OCCN3CCNC3=O)c2)nn1 | – | < 1 | –
NCCCCc1cn(-c2ccc(-c3nc(CCc4ccc(-c5ccccc5)cc4)c(-c4ccccc4)s3)c(OCCN3CCNC3=O)c2)nn1 | – | 1.3 | –
NCCNCc1nccn1-c1ccc(-c2nc(CCc3ccc4ccccc4c3)cs2)c(OCCN2CCNC2=O)c1 | – | 2.1 | inhibition [3]: 26%; selectivity ratio [1]: 2.1
NCCCc1cn(-c2ccc(-c3nc(CCc4ccc(-c5ccccc5)cc4)cs3)c(OCCN3CCNC3=O)c2)nn1.O=C(O)C(F)(F)F | – | – | Activity (THP-1): 100%
NCCCCc1cn(-c2ccc(-c3nc(-c4ccc(-c5ccccc5)cc4)c(-c4ccccc4)s3)c(OCCN3CCNC3=O)c2)nn1 | – | 1.8 | –
NCCNCc1nccn1-c1ccc(-c2nc(CCc3ccc(-c4ccccc4)cc3)cs2)c(OCCN2CCNC2=O)c1 | – | – | inhibition [3]: 32%
COc1cc(-n2cc(CCCCN)nn2)ccc1-c1nc(CCc2ccc(-c3ccccc3)cc2)cs1 | – | 1.9 | –
NCCCCc1cn(-c2ccc(-c3nc(CCc4ccccc4)cs3)c(OCCN3CCNC3=O)c2)nn1.O=C(O)C(F)(F)F | inactive | – | Drug uptake [5]: Active
NCCCCc1cn(-c2ccc(-c3nc(-c4ccccc4)c(-c4ccccc4)s3)c(OCCN3CCNC3=O)c2)nn1 | inactive | – | –

Continued, in another order:

inhibition [4] | SMILES | selectivity ratio [2] | other results
inactive | NCCCCc1cn(-c2ccc(-c3nc(CCc4ccc(-c5ccccc5)cc4)cs3)c(OCCN3CCNC3=O)c2)nn1.O=C(O)C(F)(F)F | – | Activity (THP-1): 100%
inactive | NCCCCc1cn(-c2ccc(-c3nc(CCc4ccc5ccccc5c4)cs3)c(OCCN3CCNC3=O)c2)nn1 | – | –
inactive | NCCCCc1cn(-c2ccc(-c3nc(-c4ccccc4)cs3)c(OCCN3CCNC3=O)c2)nn1 | – | –
